# Measurements taken from ChEMBL document CHEMBL1123278, “Synthesis and dopaminergic activity of trans-6-methyl-7a,8,9,10,11,11a-hexahydro-7H-pyrrolo[3,2,1-gh]- 4,7-phenanthroline and trans-1,2,3,4,4a,5,6,10b-octahydro-4,7-phenanthroline derivatives” (J Med Chem, 1986).
# Tests used:
# [1] = Compound was evaluated for its acute toxicity in rat; assay type: organism-based; settings: in vivo
# Outline: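 Male Wistar rats (200–250 g), 50 per substance, given single ip doses at five dose levels with 10 rats per dose. Deaths were followed for up to 14 days. LD50 was estimated by the Weil method, with 95% confidence limits.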
# Rattus norvegicus [2] = assay: Dopaminergic activity, ability to lower serum prolactin levels after intraperitoneal administration of compound (11.2 mg/kg) in rats; assay type: functional, organism-based
# Outline: (§1)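 Adult male Wistar rats (250–300 g) were caged singly with food and water ad libitum. Each rat got reserpine pretreatment, 2.5 mg/rat ip (2.5 mg/mL), 18 h before the drug. Drugs were dissolved in distilled water at 1 mL/kg ip; saline controls were run. Serum (100 µL, duplicate) was assayed by NIADDK prolactin RIA, expressed as ng RP3/mL. Results were given as % inhibition versus controls, mean ± standard error, 5–10 rats/group.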
# Rattus norvegicus [3] = assay: Compound was tested for inhibiting prolactin release at the 50.0 mg/kg dose levels; assay type: functional; outline: as §1
# Rattus norvegicus [4] = assay: Dopaminergic activity, ability to lower serum prolactin levels after intraperitoneal administration of compound (50.0 mg/kg); assay type: functional, organism-based; outline: as §1
# Rattus norvegicus [5] = assay: Compound was tested for inhibiting prolactin release at the 0.0456 mg/kg dose levels; assay type: functional; outline: as §1
# Rattus norvegicus [6] = assay: Compound was tested for inhibiting prolactin release at the 0.456 mg/kg dose levels; assay type: functional; outline: as §1
# Rattus norvegicus [7] = assay: Compound was tested for inhibiting prolactin release at the 4.56 mg/kg dose levels 1 hr after ip administration; assay type: functional; settings: route intraperitoneal
# Outline: (§2)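 Time course in reserpine-pretreated male Wistar rats (250–300 g), given reserpine 2.5 mg/rat ip 18 h before dosing. The drug was given ip in distilled water (1 mL/kg), and rats were killed 1, 3 or 6 h later, with saline controls at each time. Serum prolactin was measured by duplicate NIADDK RIA (ng RP3/mL) and reported as % inhibition versus controls, mean ± standard error, 6–10 rats/group.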
# Rattus norvegicus [8] = assay: Compound was tested for inhibiting prolactin release at the 4.56 mg/kg dose levels 3h after ip administration; assay type: functional; settings: route intraperitoneal; outline: as §2
# Rattus norvegicus [9] = assay: Compound was tested for inhibiting prolactin release at the 4.56 mg/kg dose levels 6 hr after ip administration; assay type: functional; settings: route intraperitoneal; outline: as §2
# Rattus norvegicus [10] = assay: Dopaminergic activity, ability to lower serum prolactin levels 1 hr after intraperitoneal administration of compound (4.56 mg/kg); assay type: functional, organism-based; outline: as §2
# Rattus norvegicus [11] = assay: Compound at the 4.56 mg/kg dose levels was evaluated for its ability to lower serum prolactin levels 3h after intraperitoneal administration; assay type: functional, organism-based; design: dose 4.56 mg/kg; outline: as §2
# Rattus norvegicus [12] = assay: Dopaminergic activity, ability to lower serum prolactin levels after intraperitoneal administration of compound (0.0456 mg/k); assay type: functional, organism-based; outline: as §1
# Rattus norvegicus [13] = assay: Dopaminergic activity, ability to lower serum prolactin levels after intraperitoneal administration of compound (0.456 mg/kg); assay type: functional, organism-based; outline: as §1
# Rattus norvegicus [14] = assay: Compound at the 4.56 mg/kg dose levels was evaluated for its ability to lower serum prolactin levels 6 hr after intraperitoneal administration; assay type: functional, organism-based; design: dose 4.56 mg/kg; outline: as §2
# Rattus norvegicus [15] = assay: Compound was tested for inhibiting prolactin release at 0.833 mg/kg dose levels; assay type: functional; outline: as §1
# Rattus norvegicus [16] = assay: Compound was tested for inhibiting prolactin release at the 4.165 mg/kg dose levels; assay type: functional; outline: as §1
# Rattus norvegicus [17] = assay: Compound was tested for inhibiting prolactin release at the 8.33 mg/kg dose levels; assay type: functional; outline: as §1
# Rattus norvegicus [18] = assay: Dopaminergic activity, ability to lower serum prolactin levels after intraperitoneal administration of compound (4.165 mg/kg); assay type: functional, organism-based; outline: as §1
# Rattus norvegicus [19] = assay: Dopaminergic activity, ability to lower serum prolactin levels after intraperitoneal administration of compound (8.33 mg/kg); assay type: functional, organism-based; outline: as §1
# Rattus norvegicus [20] = assay: Dopaminergic activity, ability to lower serum prolactin levels after intraperitoneal administration of compound (0.833 mg/kg); assay type: functional, organism-based; outline: as §1
# Rattus norvegicus [21] = assay: Dopaminergic activity, ability to lower serum prolactin levels after intraperitoneal administration of compound (0.001 mg/kg) in rats; assay type: functional, organism-based; outline: as §1
# Rattus norvegicus [22] = assay: Dopaminergic activity, ability to lower serum prolactin levels after intraperitoneal administration of compound (0.01 mg/kg) in rats; assay type: functional, organism-based; outline: as §1
# Rattus norvegicus [23] = assay: Dopaminergic activity, ability to lower serum prolactin levels after intraperitoneal administration of compound (0.1 mg/kg) in rats; assay type: functional, organism-based; outline: as §1
# Rattus norvegicus [24] = assay: Compound was tested for the percent prolactin inhibiting activity at the 0.001 mg/kg dose levels; assay type: functional
# Outline: (§3)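 Adult male Wistar rats (250-300 g), individually caged, food and water ad libitum, pretreated ip with reserpine 2.5 mg/rat 18 h before dosing to keep prolactin high. Single ip dose in distilled water (1 mL per kg); controls received isotonic saline. Serum prolactin measured by radioimmunoassay in duplicate, 100 μL serum, as ng rat prolactin RP3/mL; % inhibition versus saline controls.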
# Rattus norvegicus [25] = assay: Compound was tested for the percent prolactin inhibiting activity at the 0.01 mg/kg dose levels; assay type: functional; outline: as §3
# Rattus norvegicus [26] = assay: Compound was tested for the percent prolactin inhibiting activity at the 0.1 mg/kg dose levels; assay type: functional; outline: as §3
# Rattus norvegicus [27] = assay: Compound was tested for inhibiting prolactin release at the 103.3 mg/kg dose levels; assay type: functional; outline: as §1
# Rattus norvegicus [28] = assay: Dopaminergic activity, ability to lower serum prolactin levels after intraperitoneal administration of compound (103.3 mg/kg); assay type: functional, organism-based; outline: as §1
# Rattus norvegicus [29] = assay: Dopaminergic activity, ability to lower serum prolactin levels after intraperitoneal administration of compound (34.7 mg/kg); assay type: functional, organism-based; outline: as §1
structure (smiles),measurement,setting,value
Cc1cn2cccc3c2c1C[C@@H]1[C@@H]3CCCN1C,LD50,[1],45 mg/kg
same,Level,Rattus norvegicus [2],18.9 ng/mL
CN1CCC[C@H]2c3cccnc3CC[C@H]21,inhibition in vivo at 50 mg/kg,Rattus norvegicus [3],14.3%
same,LD50,[1],200 mg/kg
same,Level,Rattus norvegicus [4],14.3 ng/mL
CCCN1CCC[C@@H]2c3cccnc3CC[C@H]21,inhibition in vivo at 0.0456 mg/kg,Rattus norvegicus [5],27.5%
same,inhibition in vivo at 0.456 mg/kg,Rattus norvegicus [6],47.3%
same,inhibition in vivo at 4.56 mg/kg,Rattus norvegicus [7],85%
same,inhibition in vivo at 4.56 mg/kg,Rattus norvegicus [8],70%
same,inhibition in vivo at 4.56 mg/kg,Rattus norvegicus [9],41.8%
same,LD50,[1],183 mg/kg
same,Level,Rattus norvegicus [10],2.5 ng/mL
same,Level,Rattus norvegicus [11],4.6 ng/mL
same,Level,Rattus norvegicus [12],12.1 ng/mL
same,Level,Rattus norvegicus [13],8.8 ng/mL
same,Level,Rattus norvegicus [14],9.6 ng/mL
CCN1CCC[C@@H]2c3cccn4cc(C)c(c34)C[C@H]21,inhibition in vivo at 0.833 mg/kg,Rattus norvegicus [15],34.7%
same,inhibition in vivo at 4.165 mg/kg,Rattus norvegicus [16],71.3%
same,inhibition in vivo at 8.33 mg/kg,Rattus norvegicus [17],80.2%
same,LD50,[1],228 mg/kg
same,Level,Rattus norvegicus [18],4.7 ng/mL
same,Level,Rattus norvegicus [19],3.3 ng/mL
same,Level,Rattus norvegicus [20],10.9 ng/mL
CC(C)C[C@H]1C(=O)N2CCC[C@H]2[C@]2(O)O[C@](NC(=O)[C@@H]3C=C4c5cccc6[nH]c(Br)c(c56)C[C@H]4N(C)C3)(C(C)C)C(=O)N12 [BROMOCRIPTINE],Level,Rattus norvegicus [21],12.7 ng/mL
same,Level,Rattus norvegicus [22],6.6 ng/mL
same,Level,Rattus norvegicus [23],1.6 ng/mL
same,inhibition in vivo at 0.001 mg/kg,Rattus norvegicus [24],23.9%
same,inhibition in vivo at 0.01 mg/kg,Rattus norvegicus [25],60.4%
same,inhibition in vivo at 0.1 mg/kg,Rattus norvegicus [26],90.4%
CCCN1CCC[C@@H]2c3cccn4cc(C)c(c34)C[C@H]21,inhibition in vivo at 103.3 mg/kg,Rattus norvegicus [27],38.9%
same,LD50,[1],413 mg/kg
same,Level,Rattus norvegicus [28],10.2 ng/mL
CCCN1CCC[C@H]2c3cccnc3CC[C@H]21,LD50,[1],139 mg/kg
same,Level,Rattus norvegicus [29],19.3 ng/mL
